Test results published in ChEMBL document CHEMBL1671716, “Antimicrobial susceptibility patterns for recent clinical isolates of anaerobic bacteria in South Korea” (2010).

What was measured:
Assay type in all cases: functional
Finegoldia magna = assay: Antimicrobial activity against Finegoldia magna assessed as percent resistant isolates after 48 hrs by agar dilution method in presence of 4 ug/ml beta-lactamase inhibitor Tazobactam
In short: (§1)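 CLSI agar dilution on recent Korean clinical anaerobe isolates. Inoculum 10^5 CFU per spot by replicator. Plates incubated in an anaerobic chamber at 37°C for 48 h. For piperacillin plus tazobactam, tazobactam was held constant at 4 μg/ml. Resistance and susceptibility rates derived from MICs.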

[1] = tested on: Bifidobacterium adolescentis; assay: Antimicrobial activity against Bifidobacterium adolescentis after 48 hrs by agar dilution method in presence of 4 ug/ml beta-lactamase inhibitor Tazobactam
In short: (§2)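 MICs by CLSI agar dilution for piperacillin combined with tazobactam, with tazobactam held constant at 4 μg/ml. Clinical anaerobe isolates inoculated at 10^5 CFU by Steers replicator. Plates kept in an anaerobic chamber at 37°C for 48 h.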

Clostridioides difficile [2] = assay: Antimicrobial activity against Clostridium difficile assessed as percent resistant isolates after 48 hrs by agar dilution method in presence of 4 ug/ml beta-lactamase inhibitor Tazobactam; in short: as §1
Prevotella bivia [3] = assay: Antimicrobial activity against Prevotella bivia assessed as percent resistant isolates after 48 hrs by agar dilution method in presence of 4 ug/ml beta-lactamase inhibitor Tazobactam; in short: as §1
Prevotella intermedia = assay: Antimicrobial activity against Prevotella intermedia assessed as percent susceptible isolates after 48 hrs by agar dilution method in presence of 4 ug/ml beta-lactamase inhibitor Tazobactam
In short: (§3)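 CLSI agar dilution (M11-A7); inoculum 10^5 CFU applied by replicator; plates incubated anaerobically 48 h at 37°C. For piperacillin-tazobactam, tazobactam held constant at 4 μg/ml.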

Fusobacterium varium = assay: Antimicrobial activity against Fusobacterium varium after 48 hrs by agar dilution method in presence of 4 ug/ml beta-lactamase inhibitor Tazobactam; in short: as §3
Bacteroides caccae [4] = assay: Antimicrobial activity against Bacteroides caccae after 48 hrs by agar dilution method in presence of 4 ug/ml beta-lactamase inhibitor Tazobactam; in short: as §2
[5] = tested on: Peptoniphilus asaccharolyticus; assay: Antimicrobial activity against Peptoniphilus asaccharolyticus assessed as percent susceptible isolates after 48 hrs by agar dilution method in presence of 4 ug/ml beta-lactamase inhibitor Tazobactam; in short: as §3
Schaalia odontolytica [6] = assay: Antimicrobial activity against Actinomyces odontolyticus assessed as percent resistant isolates after 48 hrs by agar dilution method in presence of 4 ug/ml beta-lactamase inhibitor Tazobactam; in short: as §1
Clostridioides difficile [7] = assay: Antimicrobial activity against Clostridium difficile after 48 hrs by agar dilution method in presence of 4 ug/ml beta-lactamase inhibitor Tazobactam; in short: as §3
Fusobacterium necrogenes = assay: Antimicrobial activity against Fusobacterium necrogenes after 48 hrs by agar dilution method in presence of 4 ug/ml beta-lactamase inhibitor Tazobactam; in short: as §3
Eubacterium sp. = assay: Antimicrobial activity against Eubacterium sp. after 48 hrs by agar dilution method in presence of 4 ug/ml beta-lactamase inhibitor Tazobactam; in short: as §3
Bacteroides caccae [8] = assay: Antimicrobial activity against Bacteroides caccae assessed as percent resistant isolates after 48 hrs by agar dilution method in presence of 4 ug/ml beta-lactamase inhibitor Tazobactam; in short: as §1
Parvimonas micra [9] = assay: Antimicrobial activity against Peptostreptococcus micros after 48 hrs by agar dilution method in presence of 4 ug/ml beta-lactamase inhibitor Tazobactam; in short: as §3
Hoylesella oralis = assay: Antimicrobial activity against Prevotella oralis assessed as percent resistant isolates after 48 hrs by agar dilution method in presence of 4 ug/ml beta-lactamase inhibitor Tazobactam; in short: as §1
[10] = tested on: Porphyromonas asaccharolytica; assay: Antimicrobial activity against Porphyromonas asaccharolytica after 48 hrs by agar dilution method in presence of 4 ug/ml beta-lactamase inhibitor Tazobactam; in short: as §3
Fusobacterium mortiferum = assay: Antimicrobial activity against Fusobacterium mortiferum after 48 hrs by agar dilution method in presence of 4 ug/ml beta-lactamase inhibitor Tazobactam; in short: as §3
[11] = tested on: Peptoniphilus asaccharolyticus; assay: Antimicrobial activity against Peptoniphilus asaccharolyticus after 48 hrs by agar dilution method in presence of 4 ug/ml beta-lactamase inhibitor Tazobactam; in short: as §3
Prevotella bivia [12] = assay: Antimicrobial activity against Prevotella bivia after 48 hrs by agar dilution method in presence of 4 ug/ml beta-lactamase inhibitor Tazobactam; in short: as §3
Schaalia meyeri = assay: Antimicrobial activity against Actinomyces meyeri after 48 hrs by agar dilution method in presence of 4 ug/ml beta-lactamase inhibitor Tazobactam; in short: as §2
Schaalia odontolytica [13] = assay: Antimicrobial activity against Actinomyces odontolyticus after 48 hrs by agar dilution method in presence of 4 ug/ml beta-lactamase inhibitor Tazobactam; in short: as §2
[14] = tested on: Peptostreptococcus anaerobius; assay: Antimicrobial activity against Peptostreptococcus anaerobius assessed as percent susceptible isolates after 48 hrs by agar dilution method in presence of 4 ug/ml beta-lactamase inhibitor Tazobactam; in short: as §3
Bacteroides caccae [15] = assay: Antimicrobial activity against Bacteroides caccae assessed as percent susceptible isolates after 48 hrs by agar dilution method in presence of 4 ug/ml beta-lactamase inhibitor Tazobactam
[16] = tested on: Bacteroides thetaiotaomicron; assay: Antimicrobial activity against Bacteroides thetaiotaomicron assessed as percent resistant isolates after 48 hrs by agar dilution method in presence of 4 ug/ml beta-lactamase inhibitor Tazobactam; in short: as §1
Parvimonas micra [17] = assay: Antimicrobial activity against Peptostreptococcus micros assessed as percent susceptible isolates after 48 hrs by agar dilution method in presence of 4 ug/ml beta-lactamase inhibitor Tazobactam; in short: as §3

Work on `CCN1CCN(C(=O)N[C@@H](C(=O)N[C@@H]2C(=O)N3[C@@H]2SC(C)(C)[C@@H]3C(=O)O)c2ccccc2)C(=O)C1=O` [PIPERACILLIN] yielded an Activity (Finegoldia magna) of 0%, an MIC50 [1] of 0.5 µg/mL and an MIC90 [1] of 8 µg/mL. It also gave an Activity (Clostridioides difficile [2]) of 0%, an Activity (Prevotella bivia [3]) of 0% and an Activity (Prevotella intermedia) of 100%. It also gave an MIC (Fusobacterium varium) of 0.03 µg/mL, an MIC50 (Bacteroides caccae [4]) of 8 µg/mL and an MIC90 (Bacteroides caccae [4]) of 64 µg/mL. The Activity [5] was 100%, the Activity (Schaalia odontolytica [6]) was 0% and the MIC50 (Clostridioides difficile [7]) was 4 µg/mL. It also gave an MIC90 (Clostridioides difficile [7]) of 8 µg/mL, an MIC (Fusobacterium necrogenes) of 0.03 µg/mL and an MIC50 (Eubacterium sp.) of 0.5 µg/mL. It also gave an MIC90 (Eubacterium sp.) of 8 µg/mL, an Activity (Bacteroides caccae [8]) of 7% and an MIC50 (Parvimonas micra [9]) of 0.25 µg/mL. It also gave an MIC90 (Parvimonas micra [9]) of 16 µg/mL, an Activity (Hoylesella oralis) of 0% and an MIC [10] of 0.03 µg/mL. It also gave an MIC (Fusobacterium mortiferum) of 0.03 µg/mL, an MIC50 [11] of no more than 0.03 µg/mL and an MIC90 [11] of 0.06 µg/mL. The MIC50 (Prevotella bivia [12]) was no more than 0.03 µg/mL, the MIC90 (Prevotella bivia [12]) was 4 µg/mL and the MIC50 (Schaalia meyeri) was 0.5 µg/mL. For the same compound, the MIC90 (Schaalia meyeri) was 8 µg/mL, the MIC50 (Schaalia odontolytica [13]) was 0.5 µg/mL and the MIC90 (Schaalia odontolytica [13]) was 8 µg/mL. It also gave an Activity [14] of 100%, an Activity (Bacteroides caccae [15]) of 89% and an Activity [16] of 7%. For the same compound, the Activity (Parvimonas micra [17]) was 0%.
